ChEMBL document CHEMBL1138750, “Design, synthesis, and biological evaluation of 1,2,3,7-tetrahydro-6h-purin-6-one and 3,7-dihydro-1h-purine-2,6-dione derivatives as corticotropin-releasing factor(1) receptor antagonists” (J Med Chem, 2004)

Biological target: T1, Corticotropin-releasing factor receptor 1 (Rattus norvegicus, UniProt P35353)
T1 sequence (P35353 whole entry): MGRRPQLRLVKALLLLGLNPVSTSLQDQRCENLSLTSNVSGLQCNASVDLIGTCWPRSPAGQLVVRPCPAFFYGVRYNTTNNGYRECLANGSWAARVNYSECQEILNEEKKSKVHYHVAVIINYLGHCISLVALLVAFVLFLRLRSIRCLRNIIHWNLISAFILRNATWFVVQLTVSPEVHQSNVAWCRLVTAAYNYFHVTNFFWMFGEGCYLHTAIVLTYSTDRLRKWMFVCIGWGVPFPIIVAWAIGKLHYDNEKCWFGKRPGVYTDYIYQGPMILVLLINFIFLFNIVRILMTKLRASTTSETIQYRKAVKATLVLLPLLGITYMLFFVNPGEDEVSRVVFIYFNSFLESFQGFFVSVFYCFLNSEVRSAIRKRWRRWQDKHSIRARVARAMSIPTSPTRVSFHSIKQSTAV
Assay: Inhibition of [125I]- Ovine CRF binding to rat frontal cortex corticotropin releasing factor 1 receptor
Format: tissue-based
Details: not given
Summary of the method: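 Frozen rat frontal cortex homogenate (25 μg/well) in 50 mM HEPES pH 7.0 with 10 mM MgCl₂, 2 mM EGTA, protease inhibitors, 0.005% Triton X-100, bacitracin and 0.1% ovalbumin. Bound ligand collected by filtration on PEI-treated filters and gamma counted. Nonspecific binding defined with 1 μM DMP696.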

Compound | IC50 [nM]
CCc1nc2c(n1C(C1CC1)C1CC1)C(=O)N(C)CN2c1ccc(Cl)cc1Cl | 6
CCCC(C)n1c(CC)nc2c1C(=O)N(C)CN2c1ccc(Cl)cc1Cl (stereo not drawn) | 52
CCCCC(CC)n1c(CC)nc2c1C(=O)N(C)CN2c1ccc(Cl)cc1Cl (stereo not drawn) | 18
CCc1nc2c(n1Cc1ccccc1C)C(=O)N(C)CN2c1ccc(Cl)cc1Cl | 458
CCc1nc2c(n1C(C)C1CCC1)C(=O)N(C)CN2c1ccc(Cl)cc1Cl (stereo not drawn) | 26
CCc1nc2c(n1C(C)C1CC1)C(=O)N(C)CN2c1ccc(Cl)cc1Cl (stereo not drawn) | 55
CCCC(COC)n1c(CC)nc2c1C(=O)N(C)CN2c1ccc(Cl)cc1Cl (stereo not drawn) | 43
CCCC(CCC)n1c(CC)nc2c1C(=O)N(C)CN2c1ccc(Cl)cc1 | 173
CCCC(CCC)n1c(CC)nc2c1C(=O)N(C)CN2c1c(C)cc(C)cc1C | 22
CCc1nc2c(n1Cc1ccccc1C)C(=O)N(C)CN2c1ccc(OC)cc1Cl | 875
CCc1nc2c(n1COCc1ccccc1)C(=O)N(C)CN2c1ccc(Cl)cc1Cl | 860
CCc1nc2c(n1C(CC)C(C)C)C(=O)N(C)CN2c1ccc(C(C)C)cc1Cl (stereo not drawn) | 555
CCCC(CCC)n1c(CC)nc2c1C(=O)N(C)CN2c1ccc(C(C)C)cc1Cl | 50
CCCC(CCC)n1c(CC)nc2c1C(=O)N(C)C(C)N2c1ccc(Cl)cc1Cl (stereo not drawn) | 383
CCc1nc2c(n1C(CC)C1CC1)C(=O)N(C)CN2c1ccc(Cl)cc1Cl (stereo not drawn) | 14
CCCC(CCC)n1cnc2c1C(=O)N(C)CN2c1ccc(Cl)cc1Cl | 898
CCCC(CCC)n1c(CC)nc2c1C(=O)N(C)CN2c1ccc(Cl)cc1Cl | 5.4
CCCC(CCC)n1c(CC)nc2c1c(=O)n(C)c(=O)n2-c1ccc(Cl)cc1Cl | 75
CCc1nc2c(n1C(CC)C(C)C)C(=O)N(C)CN2c1ccc(Cl)cc1Cl (stereo not drawn) | 51
CCCC(CCC)n1c(CC)nc2c1C(=O)N(C)CN2c1ccc(OC)cc1Cl | 27
CCCC(CCC)n1c(CC)nc2c1C(=O)N(C)C(CC)N2c1ccc(Cl)cc1Cl (stereo not drawn) | 626
CCc1nc2c(n1C(CC)C1CC1)C(=O)N(C)CN2c1ccc(OC)cc1Cl (stereo not drawn) | 113
CCc1nc2c(n1Cc1ccc(-c3ccccc3)cc1)C(=O)N(C)CN2c1ccc(Cl)cc1Cl | 324
CCCC(C1CC1)n1c(CC)nc2c1C(=O)N(C)CN2c1ccc(Cl)cc1Cl (stereo not drawn) | 10
CCc1nc2c(n1C(CC)CC)C(=O)N(C)CN2c1ccc(Cl)cc1Cl | 112
CCc1nc2c(n1Cc1ccc(OC)cc1)C(=O)N(C)CN2c1ccc(Cl)cc1Cl | 456

System: not listed separately
Assay: Inhibition of CRF-stimulated cAMP production in human Y-79 retinoblastoma cells
Format: functional, cell-based
Details: Y79
Summary of the method: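 Human Y-79 retinoblastoma cells, 20 000/well in HBSS with 2 mM CaCl₂, 5 mM MgCl₂, 20 mM HEPES and 1 mM IBMX. Antagonist (typically 0.01–10 000 nM) preincubated 30 min at 37 °C, then 1 nM CRF added for 30 min at 37 °C. cAMP read by HTRF against a cAMP standard curve. Percent inhibition of CRF-induced cAMP determined in triplicate; basal cAMP without CRF also measured.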

Compound | IC50 [nM]
CCc1nc2c(n1C(C1CC1)C1CC1)C(=O)N(C)CN2c1ccc(Cl)cc1Cl | 14.4
CCCC(CCC)n1c(CC)nc2c1C(=O)N(C)CN2c1ccc(Cl)cc1Cl | 24.2
